This passage reports Deuterium retention results from ChEMBL document CHEMBL1123118, “Substrate probes for the mechanism of aromatic hydroxylation catalyzed by cytochrome P-450: selectively deuterated analogues of warfarin” (J Med Chem, 1985).

Structures are written as SMILES.

For series [1], the species on record is Rattus norvegicus. The series can be described thus: Amount of deuterium retained was reported after reincubation followed by normal workup in phenobarbital treated male rats with rac 8-D. In kind it is ADME, organism-based.
The species named for series [2] is Rattus norvegicus. The series can be described thus: Amount of deuterium retained was reported after normal workup in rats. Format: ADME, organism-based. In a few lines: (§1)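 Liver microsomes from male Sprague-Dawley rats (140–160 g), untreated or pretreated with phenobarbital or β-naphthoflavone; protein set to 10 mg/mL. The 1-mL mix held substrate, an NADP+/glucose 6-phosphate/MgCl2 cofactor solution, glucose-6-phosphate dehydrogenase and microsomes in 0.05 M phosphate pH 7.4. It ran 10 min at 37 °C, in duplicate. Hydroxywarfarins were measured by capillary GC-MS, and % deuterium retention was calculated as product over substrate incorporation.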

Series [3] is filed under the species Rattus norvegicus. The series can be described thus: Amount of deuterium retained was reported after reincubation followed by normal workup in phenobarbital treated male rats. In kind it is ADME, organism-based.
Series [4] is filed under the species Rattus norvegicus. As to the kind of experiment: Compound incubated with microsomal preparations from beta-naphthoflavone-treated male rats with the substrate rac 7-D and the amount of deuterium retained was reported after reincubation followed by normal workup. In kind it is ADME.
Series [5] is filed under the species Rattus norvegicus. As to the kind of experiment: Amount of deuterium retained was reported after normal workup in beta-naphthoflavone-treated male rats with the substrate rac 7-D. In kind it is ADME, organism-based. A digest of the protocol:
as §1

The species named for series [6] is Rattus norvegicus. As to the kind of experiment: Compound incubated with microsomal preparations from phenobarbital treated male rats with the substrate rac 8-D and the amount of deuterium retained was reported after normal workup. Format: ADME. In a few lines: as §1

Regarding `CC(=O)CC(c1ccccc1)c1c(O)oc2cc(O)ccc2c1=O` (centres undefined), the Deuterium retention in the series filed under Rattus norvegicus [1] amounted to 83%; in the series filed under Rattus norvegicus [2], 76%; in the series filed under Rattus norvegicus [3], 76%; in the series filed under Rattus norvegicus [4] it was 50%; in the series filed under Rattus norvegicus [5], 52%; in the series listed under Rattus norvegicus [6], 84%.
In the case of `CC(=O)CC(c1ccccc1)c1c(O)oc2ccc(O)cc2c1=O` (centres undefined), the Deuterium retention in the series listed under Rattus norvegicus [1] is reported as 89%; in the series listed under Rattus norvegicus [2], 66%; in the series listed under Rattus norvegicus [3] it was 65%; in the series filed under Rattus norvegicus [4], 84%; in the series listed under Rattus norvegicus [5] it was 84%; in the series filed under Rattus norvegicus [6] it was 90%.
For `CC(=O)CC(c1ccc(O)cc1)c1c(O)oc2ccccc2c1=O` (centres undefined), the Deuterium retention is on record as 91% in the series listed under Rattus norvegicus [1]; 84% in the series filed under Rattus norvegicus [2]; 85% in the series listed under Rattus norvegicus [3]; 83% in the series filed under Rattus norvegicus [4]; 86% in the series listed under Rattus norvegicus [5]; 92% in the series listed under Rattus norvegicus [6].
Turning to `CC(=O)CC(c1ccccc1)c1c(O)oc2c(O)cccc2c1=O` (centres undefined), the Deuterium retention in the series filed under Rattus norvegicus [1] came out at 58%; in the series filed under Rattus norvegicus [2] it was 82%; in the series listed under Rattus norvegicus [3], 83%; in the series listed under Rattus norvegicus [4], 76%; in the series listed under Rattus norvegicus [5], 76%; in the series filed under Rattus norvegicus [6], 58%.
